Series [1] concerns CSNK2A1 mRNA. Kind of series: qPCR gene silencing in OVCAR3 cells. In kind it is cell-based. To be noted: 48 h, 10% FBS. A digest of the protocol:
(§1)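 Cells were seeded at 50,000/well and treated with peptide complexes of CSNK2A1-targeting or non-targeting siRNA at increasing N:P ratios in McCoy's 5A/DMEM with 10% FBS. Medium was replaced after a PBS wash at 24 h, for 48 h total. CSNK2A1 mRNA was quantified by TaqMan qRT-PCR with 18S as reference.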

Series [2] relates to CSNK2A1 mRNA. Kind of series: qPCR gene silencing in CAOV3 cells. The format is cell-based. To be noted: CAOV3, 80:1 N:P ratio, 48 h. A digest of the protocol: as §1
In general terms: Quantitative PCR measures a nucleic acid by following its amplification.

For series [3], the system named is MCF10a breast epithelial cells. Kind of series: Cell viability of healthy cells. In kind it is cell-based. To be noted: 48 h.
In the next series the target is T1, RNase A (Bos taurus, UniProt P61823).
T1 sequence (P61823 27-150): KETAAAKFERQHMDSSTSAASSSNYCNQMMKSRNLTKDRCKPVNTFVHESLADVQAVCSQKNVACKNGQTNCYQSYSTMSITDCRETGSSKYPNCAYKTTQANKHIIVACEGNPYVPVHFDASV
Nature of the series: Protection of siRNA from RNase A degradation, agarose gel electrophoresis. To be noted: complexes with siNT, 5 μg/mL RNase A, 37°C, 1 h, 6% SDS. In kind it is in vitro ADME. A digest of the protocol:
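Non-targeting siRNA (10 μM solution) was mixed with each peptide (10 μM solution in RNase-free water) at several N:P ratios and held 20 min at room temperature. Complexes or free siRNA were left untreated or exposed to 5 μg/mL RNase A at 37°C for 1 h, then dissociated with 6% SDS. Samples were run on 2% agarose at 100 V, ethidium bromide-stained and imaged for intact siRNA.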

WEADIVADIVADIVAGGG-(d)RRRRRRRRR [DIVA3]: the “CSNK2A1 mRNA silencing efficacy” value in the series with CSNK2A1 mRNA [1] (OVCAR3, siCSNK2A1 complex at 60:1 versus siNT complex) stood at 47%.

Consider “WEADIVADIVHDIVADIVAGGG-(d)RRRRRRRRR [DIV3H]”, for which, in the series on CSNK2A1 mRNA [1] (OVCAR3, siCSNK2A1 complex at 80:1 versus siNT complex), the “CSNK2A1 mRNA silencing efficacy” value was 72%.

For “WEADIVADIVWDIVADIVAGGG-(d)RRRRRRRRR [DIV3W]”, the “CSNK2A1 mRNA knockdown, maximum” value with CSNK2A1 mRNA [2] stood at 80%. For the same substance, the “cytotoxic effects on healthy cells” value in series [3] was “no cytotoxic effects were observed”. For the same substance, the “siRNA degradation after incubation with RNase A” value on RNase A is on record as “Minimal degradation”.

The values above are taken from article PMC9530961 (Molecular Therapy. Nucleic Acids, 2022).
